≈ marks a conversion by molar mass, not a printed value.
Assays:
[1] = system: intracellular C. neoformans; test: Intracellular effect in J774.16 macrophages; type: cell-based; details: 0.25, 1 or 4 µg/ml; dose dependent, 12 and 24 h
How it was run: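 J774.16 macrophages were co-incubated 1:1 with C. neoformans for 2 h, with complement and anti-capsular MAb 18B7 as opsonins. Wells were washed to remove extracellular yeast, then fresh DMEM with varying test compound concentrations was added, at 37°C, 5% CO2. Macrophages were lysed and plated for intracellular CFU.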

Rhizopus oryzae = test: In vitro susceptibility testing; type: cell-based; details: FTL strains (3)
How it was run: (§1)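 Inoculum prepared per CLSI M27-A3. Plates incubated at 37°C with 5% CO2 for 24 to 96 h. MIC was the lowest concentration inhibiting 50% of growth versus the drug-free control. Minimum fungicidal concentration was also measured: serial dilutions from wells were plated on YPD agar, and MFC was the lowest concentration yielding three or fewer colonies (99% of inoculum killed).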

Candida albicans = test: In vitro susceptibility testing; type: cell-based
How it was run: as §1

C. albicans = test: Yeast-to-hypha differentiation; type: cell-based; details: 4 µg/ml
How it was run: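 C. albicans yeast and hyphal forms were counted after exposure to test compound and compared with drug-free controls. Twenty random fields, about 120 cells, were scored.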

Candida parapsilosis = test: In vitro susceptibility testing; type: cell-based
How it was run: as §1

Histoplasma capsulatum = type: cell-based
C. albicans SC 5314 = test: Mouse model of invasive candidiasis; type: in vivo, mouse (CBA/J); details: after 21 days of infection; 1.2 mg/kg/day i.p.; 8 mice per group
How it was run: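 Female CBA/J mice, 8 weeks old (8 per group), were infected i.v. with 100 µl containing 10^5 C. albicans SC-5314. Test compound was given i.p. at 1.2 mg/kg/day in 100 µl PBS with 0.4% DMSO immediately after inoculation; untreated mice received vehicle. Survival was monitored. Organs of survivors were homogenized in 10 ml PBS, diluted tenfold, and plated on YPD at 30°C for 72 h for CFU.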

Candida spp. = test: In vitro susceptibility; type: cell-based; details: most Candida spp. examined
How it was run: as §1

Paecilomyces variotii = test: In vitro susceptibility testing; type: cell-based; details: QC FTL strains
How it was run: as §1

C. neoformans [2] = test: Mouse model of cryptococcosis, intravenous infection; type: in vivo, mouse (CBA/J); details: 1.2 mg/kg/day i.p.; 8 mice per group; vehicle 7.0 ± 1.1
C. neoformans [3] = test: Transmission electron microscopy, intracellular vesicles; type: cell-based; details: 4 µg/ml, 6 h
[4] = system: Bone marrow-derived macrophages; type: cell-based
Candida krusei = test: In vitro susceptibility testing; type: cell-based
How it was run: as §1

Blastomyces dermatitis = test: In vitro susceptibility testing; type: cell-based; details: FTL strains (10)
How it was run: as §1

[5] = system: S. cerevisiae deletion mutants; type: cell-based, Saccharomyces cerevisiae
C. neoformans cells = test: In vitro killing assay; type: cell-based
How it was run: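 An overnight C. neoformans culture was washed in PBS and resuspended in HEPES-buffered YNB, pH 7.4. 2 × 10^4 cells were exposed to 1, 2 or 4 µg/ml test compound in 10 ml (0.4% DMSO final), at 37°C, 5% CO2, on a rotary shaker at 200 rpm. Aliquots taken at time points were diluted, plated on YPD, incubated 72 h at 30°C, and CFU counted.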

Cc1ccccc1C(=O)NN=Cc1ccc(O)c(Br)c1 [BHBM, N′-(3-bromo-4-hydroxybenzylidene)-2-methylbenzohydrazide]
intracellular replication of C. neoformans inside macrophages (CFU) [1]: significantly decreased | MIC range (Rhizopus oryzae): 2 µg/mL (≈ 6 µM) | MIC range (Candida albicans; FTL strains (3)): >32 µg/mL | MIC range (Candida albicans; MDPL strains (5)): >32 µg/mL | yeast-to-hypha differentiation (C. albicans): significantly reduced | MIC range (Candida parapsilosis; MDPL strains (3)): >32 µg/mL | MIC range (Candida parapsilosis; QC FTL strains): >16 µg/mL | MIC range (Histoplasma capsulatum): 0.125−1 µg/ml | mice still alive (C. albicans SC 5314): 62.5% | in vitro susceptibility (Candida spp.): resistant | MIC range (Paecilomyces variotii): >16 µg/mL | survival, days postinfection (C. neoformans [2]): 11.1 ± 3.7 days | volume occupied by the intracellular vesicles (C. neoformans [3]; P <0.05): significant increase | numbers of vesicles per square micrometer of cell surface area (C. neoformans [3]; untreated 0.33 ± 0.36): 0.84 ± 0.58 | mammalian GlcCer level [4]: did not significantly affect | MIC range (Candida krusei; ATCC 6258 (MDPL strain)): 16 µg/mL (≈ 48 µM) | MIC range (Candida krusei; MDPL strain (1)): 32 µg/mL (≈ 96 µM) | MIC range (Candida krusei; QC FTL strains): 8 µg/mL (≈ 24 µM) | MIC range (Blastomyces dermatitis): 0.5−1 µg/ml | resistance of Δsla2 mutant [5]: not resistant | growth of Δapl5, Δcos111, Δmkk1, Δste2 mutants compared with parent strain ([5]; BHBM in the range of 11 to 92 µg/ml, 24 h, 30°C): increased resistance | incubation required to kill about 50% of the cells (C. neoformans cells): at least 72 h | type of killing (C. neoformans cells; time-kill assay, 37°C, 5% CO2, pH 7.4): concentration-dependent killing
